Laboratory results reported in ChEMBL document CHEMBL1131064, “Design, synthesis, and anticonvulsant activity of 1-(pyrid-3-ylsulfonamido)-2-nitroethylenes” (J Med Chem, 1998).

What was measured:
[1] = tested on: Mus musculus; test: Tested for anticonvulsant activity by measuring its ability to protect against NMDLA(340 mg/kg) induced convulsions at the time of peak effect of 4h.; assay type: functional
[2] = tested on: Mus musculus; test: Tested for anticonvulsant activity by measuring its ability to protect against bicuculline (2.7 mg/kg) induced convulsions at the time of peak effect of 4h.; assay type: functional
[3] = organism: Mus musculus; test: Tested for anticonvulsant activity by measuring its ability to protect against electric shock in maximal electroshock seizure (MES) test at the time of peak effect of 4 hr; assay type: functional
[4] = tested on: Mus musculus; test: Tested for anticonvulsant activity by measuring its ability to protect against pentetrazole (85 mg/kg) induced convulsions at the time of peak effect of 4h.; assay type: functional
Method in brief: (§1)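 Groups of eight male OF-1 mice (22-25 g) received the test compound ip (10 mL/kg) at doses up to 100 mg/kg. At the MES-derived time of peak effect, pentetrazole 85 mg/kg in 0.9% NaCl was given sc and protection against convulsions recorded. ED50 and 95% confidence intervals were computed by Litchfield–Wilcoxon.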

[5] = tested on: Mus musculus; test: Tested for anticonvulsant activity by measuring its ability to protect against strychnine(1.2 mg/kg) induced convulsions at the time of peak effect of 4 hr; assay type: functional
[6] = Neurotoxicity was evaluated at a time of peak effect of 4 hr; assay type: toxicity; settings: mouse
[7] = Partition coefficient in 1-octanol phosphate buffer at pH 7.40; assay type: physicochemical; settings: pH 7.4
Method in brief: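 Shake-flask partition between 1-octanol and phosphate buffer at pH 7.40.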

[8] = Partition coefficient (logP); assay type: physicochemical; settings: octanol/water
Method in brief: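 log P obtained by extrapolation from RP-HPLC log k′. The basis is a correlation of log k′ with shake-flask log P in 1-octanol/phosphate buffer pH 7.40, built from reference compounds.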

[9] = organism: Mus musculus; test: Tested for anticonvulsant activity by measuring rate of mice protected against electric shock applied at 0.5 hr after injection in maximal electroshock seizure (MES) test; out of 6; assay type: functional
Method in brief: (§2)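 Screen in male OF-1 mice (22-25 g), groups of six or seven, given 30 mg/kg ip at 10 mL/kg. Corneal electroshock (50 mA, 60 Hz, 0.2 s) was applied 0.5 or 3 h post-injection. Protection was scored as abolition of hind limb tonic extension and reported as the rate of protected mice.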

[10] = organism: Mus musculus; test: Tested for anticonvulsant activity by measuring rate of mice protected against electric shock applied at 3 hr after injection in maximal electroshock seizure (MES) test; out of 7; assay type: functional; method in brief: as §2
[11] = tested on: Rattus norvegicus; test: Urinary volume excreted over 4 hr by rats after oral administration of 30 mg/kg; assay type: functional, Urine
Method in brief: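 Male Wistar rats (193-229 g) were dosed orally with 30 mg/kg in 0.9% NaCl/0.1% methocel at 40 mL/kg; three rats shared a metabolism cage. Urine was collected over 4 h and expressed as mL/kg.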

[12] = organism: Mus musculus; test: Tested for anticonvulsant activity by measuring rate of mice protected against electric shock applied at 3 h after injection in maximal electroshock seizure (MES) test; out of 6; assay type: functional; method in brief: as §2
[13] = tested on: Mus musculus; test: Tested for anticonvulsant activity by measuring its ability to protect against strychnine(1.2 mg/kg) induced convulsions at the time of peak effect of 3h; assay type: functional
Method in brief: (§3)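 OF-1 male mice, eight per group, were given compound ip at up to 100 mg/kg. At the MES time of peak effect, a convulsant in 0.9% NaCl was injected sc; bicuculline was dissolved in warmed 0.1 N HCl/0.9% NaCl and used within 30 min. ED50 with 95% CI was computed by Litchfield–Wilcoxon.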

[14] = tested on: Mus musculus; test: Tested for anticonvulsant activity by measuring its ability to protect against NMDLA(340 mg/kg) induced convulsions at the time of peak effect of 3h.; assay type: functional; method in brief: as §3
[15] = tested on: Mus musculus; test: Tested for anticonvulsant activity by measuring its ability to protect against bicuculline (2.7 mg/kg) induced convulsions at the time of peak effect of 3h.; assay type: functional
Method in brief: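 Male OF-1 mice (22-25 g), eight per group, given the test compound ip (10 mL/kg) at doses up to 100 mg/kg. Bicuculline 2.70 mg/kg, dissolved in warmed 0.1 N HCl plus 0.9% NaCl (10 mL/kg) and used within 30 min, was injected sc at the MES time of peak effect. Protection scored; ED50 with 95% CI by Litchfield–Wilcoxon.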

[16] = organism: Mus musculus; test: Tested for anticonvulsant activity by measuring its ability to protect against electric shock in maximal electroshock seizure (MES) test at the time of peak effect of 3h; assay type: functional
Method in brief: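 Male OF-1 mice (22-25 g) were dosed ip at 10 mL/kg and tested at the peak-effect time. Corneal electroshock was 50 mA, 60 Hz, 0.2 s; protection meant abolition of hind limb tonic extension. Groups of eight mice received varying doses. ED50 with 95% CI was computed by Litchfield–Wilcoxon.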

[17] = tested on: Mus musculus; test: Tested for anticonvulsant activity by measuring its ability to protect against pentetrazole (85 mg/kg) induced convulsions at the time of peak effect of 3h.; assay type: functional; method in brief: as §3
[18] = Neurotoxicity was evaluated at a time of peak effect of 3h; assay type: toxicity; settings: mouse
[19] = tested on: Mus musculus; test: Tested for anticonvulsant activity by measuring its ability to protect against strychnine(1.2 mg/kg) induced convulsions at the time of peak effect of 2 hr; assay type: functional; method in brief: as §3
[20] = tested on: Mus musculus; test: Tested for anticonvulsant activity by measuring its ability to protect against NMDLA(340 mg/kg) induced convulsions at the time of peak effect of 2 hr.; assay type: functional; method in brief: as §3
[21] = organism: Mus musculus; test: Tested for anticonvulsant activity by measuring its ability to protect against electric shock in maximal electroshock seizure (MES) test at the time of peak effect of 2 hr
[22] = tested on: Mus musculus; test: Tested for anticonvulsant activity by measuring its ability to protect against pentetrazole (85 mg/kg) induced convulsions at the time of peak effect of 2 hr.; assay type: functional; method in brief: as §1
[23] = tested on: Mus musculus; test: Tested for anticonvulsant activity by measuring its ability to protect against bicuculline (2.7 mg/kg) induced convulsions at the time of peak effect of 2 hr.; assay type: functional; method in brief: as §3

logP [8] | SMILES | No. of mice protected [9] | No. of mice protected [10] | Diuresis [11] | No. of mice protected [12] | also measured
1.97 | O=[N+]([O-])/C=C(\NC1CCCCCC1)NS(=O)(=O)c1cnccc1NC1CCCCC1 | 0 | 5 | 20 mL/kg |  | 
2.3 | O=[N+]([O-])/C=C(\NC1CCCCCC1)NS(=O)(=O)c1cnccc1NC1CCCCCC1 | 1 |  | 25 mL/kg | 5 | 
2.57 | O=[N+]([O-])/C=C(\NC1CCCCCCC1)NS(=O)(=O)c1cnccc1NC1CCCCCC1 | 1 | 4 | 23 mL/kg |  | 
2.59 | O=[N+]([O-])/C=C(\NC1CCCCCC1)NS(=O)(=O)c1cnccc1NC1CCCCCCC1 | 2 |  | 20 mL/kg | 5 | 
1.99 | O=[N+]([O-])/C=C(\NC1CCCCC1)NS(=O)(=O)c1cnccc1NC1CCCCCC1 | 1 |  | 18 mL/kg | 5 | 
2.86 | O=[N+]([O-])/C=C(\NC1CCCCCCC1)NS(=O)(=O)c1cnccc1NC1CCCCCCC1 | 0 | 3 | 22 mL/kg |  | 
2.27 | O=[N+]([O-])/C=C(\NC1CCCCCCC1)NS(=O)(=O)c1cnccc1NC1CCCCC1 | 2 | 4 | 21 mL/kg |  | 

Further lines, the compound ahead of its results:

SMILES | logP [8] | No. of mice protected [9] | No. of mice protected [10] | Diuresis [11] | No. of mice protected [12] | also measured
O=S(=O)(NC(=S)NC1CCCCC1)c1cnccc1NC1CCCCCCC1 |  |  |  |  |  | ED50 [1]: > 100 mg/kg; ED50 [2]: > 100 mg/kg; ED50 [3]: 1.19 mg/kg; ED50 [4]: > 100 mg/kg; ED50 [5]: > 100 mg/kg; TD50 at 4 h [6]: 147 mg/kg
CC(C)N/C(=C\[N+](=O)[O-])NS(=O)(=O)c1cnccc1NC1CCCC1 |  |  |  |  |  | logD [7]: 0.538
CCNc1ccncc1S(=O)(=O)N/C(=C/[N+](=O)[O-])NC(C)C |  |  |  |  |  | logD [7]: -0.482
O=[N+]([O-])/C=C(\NC1CCCCC1)NS(=O)(=O)c1cnccc1NC1CCCCCCC1 | 2.31 | 1 | 7 | 22 mL/kg |  | ED50 [13]: > 100 mg/kg; ED50 [14]: > 100 mg/kg; ED50 [15]: > 100 mg/kg; ED50 [16]: 8.25 mg/kg; ED50 [17]: > 100 mg/kg; TD50 at 3 h [18]: 114 mg/kg
Cc1cccc(Nc2ccncc2S(=O)(=O)N/C(=C/[N+](=O)[O-])NC2CCCCC2)c1 | 1.66 | 1 |  | 29 mL/kg | 2 | 
Cc1cccc(Nc2ccncc2S(=O)(=O)N/C(=C/[N+](=O)[O-])NC(C)C)c1 |  |  |  |  |  | logD [7]: 1.12
O=[N+]([O-])/C=C(\NC1CCCCC1)NS(=O)(=O)c1cnccc1NC1CCCCC1 | 1.67 | 0 | 4 | 20 mL/kg |  | 
O=C1NC(=O)C(c2ccccc2)(c2ccccc2)N1 [PHENYTOIN] |  |  |  |  |  | ED50 [19]: > 100 mg/kg; ED50 [20]: > 100 mg/kg; ED50 [21]: 9.51 mg/kg; ED50 [22]: > 100 mg/kg; ED50 [23]: > 100 mg/kg
Cc1cccc(Nc2ccncc2S(=O)(=O)NC(=O)NC(C)C)c1 [TORSEMIDE] |  | 0 |  | 88 mL/kg | 0 | 
